# Measured values as given in ChEMBL document CHEMBL3994569, “Synthesis, anti-varicella-zoster virus and anti-cytomegalovirus activity of quinazoline-2,4-diones containing isoxazolidine and phosphonate substructures” (Eur J Med Chem, 2017).
# Columns and labels:
# [1] = (§1) Cytotoxicity against HEL cells infected with Varicella-Zoster virus assessed as alteration in cell morphology by microscopic method; type: cell-based; conditions: human, HEL cells infected with Varicella-Zoster virus
# How it was run: (§2)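 In the HEL cultures used for the antiviral assays, cell morphology was examined microscopically across varying compound concentrations. MCC is the minimum concentration causing a microscopically detectable alteration of cell morphology.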
# [2] = test system: CCRF-CEM; test: Anti-proliferative activity against human CEM cells measured after 72 hrs by coulter counter method; type: ADME, cell-based
# How it was run: (§3)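 Cells at 300,000–500,000 cells/mL, combined 1:1 by volume with compound dilutions, incubated at 37 °C: L1210 for two days, CEM for three days, HeLa for four days. Cells counted by Coulter counter.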
# [3] = test system: Human alphaherpesvirus 3; test: Antiviral activity against thymidine kinase deficient Varicella-Zoster virus 07-1 infected in HEL cells assessed as reduction in virus plaque formation; type: functional, cell-based
# How it was run: (§4)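 Confluent HEL fibroblast cultures were infected with VZV at an input of 100 PFU and incubated with varying compound concentrations. Plaques were counted once plaque formation was complete in untreated infected controls.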
# [4] = test system: Human alphaherpesvirus 3; test: Antiviral activity against thymidine kinase expressing Varicella-Zoster virus OKA infected in HEL cells assessed as reduction in virus plaque formation; type: functional, cell-based, strain Oka vaccine; how it was run: as §4
# [5] = test system: HeLa; test: Anti-proliferative activity against human HeLa cells measured after 72 hrs by coulter counter method; type: ADME, cell-based
# [6] = test system: Cytomegalovirus; test: Antiviral activity against Cytomegalovirus AD169 infected in HEL cells assessed as reduction in virus plaque formation; type: functional, cell-based
# How it was run: (§5)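 Confluent HEL fibroblast cultures infected with 100 PFU of HCMV and kept with varying compound concentrations. Plaques scored once plaque formation was complete in untreated infected controls.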
# [7] = test system: Cytomegalovirus; test: Antiviral activity against Cytomegalovirus Davis infected in HEL cells assessed as reduction in virus plaque formation; type: functional, cell-based; how it was run: as §5
# [8] = test system: L1210; test: Anti-proliferative activity against mouse L1210 cells measured after 48 hrs by coulter counter method; type: ADME, cell-based; how it was run: as §3
# [9] = (§6) Cytotoxicity against HEL cells infected with Cytomegalovirus assessed as alteration in cell morphology by microscopic method; type: cell-based; conditions: human, HEL cells infected with Cytomegalovirus; how it was run: as §2
# [10] = test system: HMEC-1; test: Anti-proliferative activity against HMEC1 cells by coulter counter method; type: ADME, cell-based, Homo sapiens
# How it was run: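 HMEC-1 cells at 300,000–500,000 cells/mL, mixed 1:1 by volume with serial dilutions of test compound, incubated at 37 °C. Cell number counted by Coulter counter.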
# [11] = test system: HeLa; test: Anti-proliferative activity against human HeLa cells measured after 4 days by coulter counter method; type: ADME, cell-based; how it was run: as §3
# [12] = test system: HEL; test: Cytotoxicity against HEL cells infected with Varicella-Zoster virus assessed as growth inhibition; type: cell-based; conditions: human, hel
# [13] = test system: HEL; test: as §1; type: cell-based; conditions: human, hel; how it was run: as §2
# [14] = test system: HEL; test: as §6; type: cell-based; conditions: human, hel; how it was run: as §2
# [15] = test system: Human alphaherpesvirus 2; test: Antiviral activity against Herpes simplex virus 2 G infected in HEL cells assessed as reduction in virus-induced cytopathogenicity; type: functional, cell-based; conditions: Human alphaherpesvirus 2, strain G
# [16] = test system: Human alphaherpesvirus 1; test: Antiviral activity against thymidine kinase-deficient acyclovir-resistant Herpes simplex virus 1 KOS infected in HEL cells assessed as reduction in virus-induced cytopathogenicity; type: functional, cell-based; conditions: Human alphaherpesvirus 1, KOS
# How it was run: (§7)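 Confluent HEL fibroblast monolayers were infected with 100 CCID50 of virus and incubated with varying concentrations of compound. Cytopathicity was scored once it was complete in untreated infected controls.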
# [17] = Cytotoxicity against virus infected HEL cells assessed as alteration in cell morphology by microscopic method; type: cell-based; conditions: human; how it was run: as §2
# [18] = test system: Human adenovirus 2; test: Antiviral activity against Human adenovirus 2 infected in HEL cells assessed as reduction in virus-induced cytopathogenicity; type: functional, cell-based; conditions: Human mastadenovirus C; how it was run: as §7
# [19] = test system: Human alphaherpesvirus 1; test: Antiviral activity against Herpes simplex virus 1 KOS infected in HEL cells assessed as reduction in virus-induced cytopathogenicity; type: functional, cell-based; conditions: Human alphaherpesvirus 1, KOS; how it was run: as §7
# [20] = test system: HEL; test: Cytotoxicity against HEL cells infected with Cytomegalovirus assessed as growth inhibition; type: cell-based; conditions: human
# [21] = Human alphaherpesvirus 3, 07-1, HEL
# [22] = Human alphaherpesvirus 3, strain Oka vaccine, HEL
# [23] = Human betaherpesvirus 5, AD169, HEL
# [24] = Human betaherpesvirus 5, Davis, HEL
SMILES,MCC [1] [µM],"IC50 ([2]; Homo sapiens, CCRF-CEM, 72 h) [µM]","EC50 [3, 21] [µM]","EC50 [4, 22] [µM]","EC50 [6, 23] [µM]","EC50 [7, 24] [µM]","IC50 ([8]; Mus musculus, L1210, 48 h) [µM]",MCC [9] [µM],"IC50 ([10]; Homo sapiens, HMEC-1) [µM]","IC50 ([11]; Homo sapiens, HeLa, 96 h) [µM]",CC50 [12] [µM],also measured
CCOP(=O)(OCC)[C@H]1C[C@@H](Cn2ccc(=O)n(C(=O)c3ccccc3)c2=O)ON1C,> 100,> 200,88.4,65.7,> 100,> 100,> 200,100,,,,IC50 [5]: > 200 µM
CCOP(=O)(OCC)C1CC(Cn2c(=O)n(C(=O)c3ccccc3F)c(=O)c3ccccc32)ON1Cc1ccccc1 (mixture of isomers),100,158,20,16.7,> 20,> 20,155,100,> 250,≥ 250,21.4,
CCOP(=O)(OCC)[C@@H]1C[C@@H](Cn2c(=O)n(C(=O)c3cccc(F)c3)c(=O)c3ccccc32)ON1C (relative stereo),> 100,> 250,15,16.7,> 20,> 20,228,100,> 250,,16.5,
CCOP(=O)(OCC)C1CC(Cn2c(=O)n(Cc3ccc(F)cc3)c(=O)c3ccccc32)ON1Cc1ccccc1 (mixture of isomers; cis),,17,> 4,> 4,> 4,,19,,27,17,,MCC [13]: 20 µM; EC50 [7]: > 4 µM; MCC [14]: 20 µM
CCOP(=O)(OCC)[C@@H]1C[C@@H](Cn2c(=O)n(C(=O)c3ccc(F)cc3)c(=O)c3ccccc32)ON1C (relative stereo),≥ 100,,10.7,6.9,> 20,> 20,> 250,100,,,14.7,EC50 [15]: 12 µM; EC50 [16]: 9 µM; MCC [17]: ≥ 100 µM; EC50 [18]: 17.5 µM; EC50 [19]: 39 µM
NC(=O)c1ncn([C@@H]2O[C@H](CO)[C@@H](O)[C@H]2O)n1 [RIBAVIRIN],,,,,,,,,,,,MCC [17]: ≥ 250 µM
O=c1[nH]c(=O)n([C@H]2C[C@H](O)[C@@H](CO)O2)cc1/C=C/Br [BRIVUDINE],> 300,,22.7,0.005,,,,,,,300,EC50 [15]: 146 µM; MCC [17]: > 250 µM
Nc1nc(O)c2ncn(COC(CO)CO)c2n1 [GANCICLOVIR],,,,,14.9,6.5,,> 350,,,,EC50 [15]: 0.055 µM; MCC [17]: > 100 µM; CC50 [20]: > 350 µM
CCOP(=O)(OCC)C1CC(Cn2c(=O)n(C(=O)c3cccc(F)c3)c(=O)c3ccccc32)ON1Cc1ccccc1 (mixture of isomers),100,166,8.5,6,> 20,> 20,185,100,> 250,,19.3,
CCOP(=O)(OCC)C1CC(Cn2c(=O)n(C(=O)c3ccc(F)cc3)c(=O)c3ccccc32)ON1Cc1ccccc1 (mixture of isomers),100,132,7.6,7.4,> 20,> 20,105,20,,> 250,12.3,
CCOP(=O)(OCC)C1CC(Cn2c(=O)n(Cc3cccc(F)c3)c(=O)c3ccccc32)ON1Cc1ccccc1 (mixture of isomers; trans),,,,,,,,,,,,IC50 ([10]; hmec-1): 28 µM; IC50 ([2]; ccrf-cem): 17 µM; EC50 [3]: 20 µM; EC50 [6]: 9.9 µM; EC50 [7]: 8.94 µM; CC50 [20]: 20.8 µM; IC50 ([11]; hela): 63 µM; IC50 ([8]; l1210): 17 µM; MCC [14]: 100 µM
Nc1ccn([C@H]2CC[C@@H](CO)O2)c(=O)n1 [ZALCITABINE],,,,,,,,,,,,MCC [17]: > 250 µM; EC50 [18]: 7.2 µM
CCOP(=O)(OCC)[C@@H]1C[C@@H](Cn2c(=O)n(C(=O)c3ccccc3)c(=O)c3ccccc32)ON1C,≥ 100,70,13.7,7.5,> 100,> 100,≥ 159,100,,,> 100,IC50 [5]: 96 µM
CCOP(=O)(OCC)[C@@H]1C[C@@H](Cn2c(=O)n(C(=O)c3ccc(F)cc3)c(=O)c3ccccc32)ON1Cc1ccccc1 (relative stereo),100,170,8.3,7.5,> 20,> 20,123,20,≥ 250,,12.7,
CCOP(=O)(OCC)C1CC(Cn2c(=O)n(C(=O)c3cccc(F)c3)c(=O)c3ccccc32)ON1C (mixture of isomers),> 100,,21.4,7.8,> 100,> 100,> 250,100,,> 250,30,
Cc1cn([C@H]2C[C@H](F)[C@@H](CO)O2)c(=O)[nH]c1=O [ALOVUDINE],,,,,,,,,,,,MCC [17]: > 250 µM; EC50 [18]: 10 µM
Nc1nc2c(ncn2COCCO)c(=O)[nH]1 [ACYCLOVIR],> 440,,,,,,,,,,,MCC [17]: > 250 µM
CCOP(=O)(OCC)[C@@H]1C[C@@H](Cn2ccc(=O)n(C(=O)c3ccccc3)c2=O)ON1C,> 100,> 200,> 100,83.6,> 100,> 100,> 200,100,,,,IC50 [5]: > 200 µM
CCOP(=O)(OCC)[C@@H]1C[C@@H](Cn2c(=O)n(C(=O)c3ccccc3)c(=O)c3ccccc32)ON1Cc1ccccc1 (relative stereo),100,≥ 250,> 20,8.5,> 20,> 20,154,100,,> 250,28.9,
CCOP(=O)(OCC)[C@@H]1C[C@@H](Cn2c(=O)n(C(=O)c3cccc(F)c3)c(=O)c3ccccc32)ON1Cc1ccccc1 (relative stereo),100,224,8.5,8.7,> 20,> 20,170,20,> 250,> 250,9.8,
CCOP(=O)(OCC)[C@H]1C[C@@H](Cn2c(=O)n(C(=O)c3ccccc3)c(=O)c3ccccc32)ON1C,> 100,74,10.9,7.7,> 100,> 100,> 200,100,,,,IC50 [5]: > 200 µM
CCOP(=O)(OCC)C1CC(Cn2c(=O)n(Cc3cccc(F)c3)c(=O)c3ccccc32)ON1Cc1ccccc1 (mixture of isomers; cis),100,,> 20,> 20,,,,,,73,,IC50 ([10]; hmec-1): 204 µM; IC50 ([2]; ccrf-cem): 49 µM; EC50 [6]: > 20 µM; EC50 [7]: > 20 µM; IC50 ([8]; l1210): 89 µM; MCC [14]: 20 µM
CCOP(=O)(OCC)[C@H]1C[C@@H](Cn2c(=O)n(C(=O)c3ccccc3)c(=O)c3ccccc32)ON1Cc1ccccc1 (relative stereo),100,,10.8,8.5,> 20,> 20,155,100,> 250,,16.3,
CCOP(=O)(OCC)C1CC(Cn2c(=O)n(Cc3cccc(F)c3)c(=O)c3ccccc32)ON1C (mixture of isomers),≥ 100,77,27.1,7,> 20,44.7,118,100,149,86,36.8,
CCOP(=O)(OCC)C1CC(Cn2c(=O)n(Cc3ccccc3)c(=O)c3ccccc32)ON1Cc1ccccc1 (mixture of isomers; trans),,,,,,,,,,,,IC50 ([2]; ccrf-cem): 15 µM; EC50 [3]: > 20 µM; EC50 [4]: > 20 µM; EC50 [6]: ≥ 14.5 µM; EC50 [7]: 13.1 µM; CC50 [20]: 41.7 µM; IC50 ([11]; hela): 73 µM; IC50 ([8]; l1210): 17 µM
